The source made the active and inactive calls. The calls are words filed in the database; no cut-off is given here.
Experiments:
[1] = target: Spike glycoprotein (Severe acute respiratory syndrome coronavirus 2) (UniProt P0DTC2); assay: Competitive inhibition of biotinylated heparin binding to His-tagged wild type SARS-COV-2 spike protein at 50 uM incubated for 300 sec by biolayer interferometry streptavidin sensor based assay
[2] = target: T1, Spike glycoprotein (Severe acute respiratory syndrome coronavirus 2, UniProt P0DTC2); assay: Competitive inhibition of biotinylated heparin binding to His-tagged wild type SARS-COV-2 spike protein incubated for 300 sec by biolayer interferometry streptavidin sensor based assay
Summary of the method: (§1)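 Streptavidin BLI sensor tips loaded with biotinylated heparin and exposed to wild-type S protein (1 μM) mixed with test compound (0–500 μM) in TBS (20 mM Tris, pH 7.4, 0.02% BSA). Bound (%) was taken from the BLI response. IC50 came from nonlinear regression, and Ki was derived from IC50 by the Cheng–Prusoff equation.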

[3] = target: T1, Spike glycoprotein; assay: Competitive inhibition of biotinylated heparin binding to His-tagged wild type SARS-COV-2 spike protein assessed inhibition constant incubated for 300 sec by biolayer interferometry streptavidin sensor based assay; summary of the method: as §1

Compound: CCCCCCCCO[C@H]1O[C@@H](C)[C@@H](O[C@@H]2O[C@@H](C)[C@@H](OS(=O)(=O)O)[C@@H](O[C@@H]3O[C@@H](C)[C@@H](O[C@@H]4O[C@@H](C)[C@@H](OS(=O)(=O)O)[C@@H](OS(=O)(=O)O)[C@@H]4OS(=O)(=O)O)[C@@H](OS(=O)(=O)O)[C@@H]3OS(=O)(=O)O)[C@@H]2OS(=O)(=O)O)[C@@H](OS(=O)(=O)O)[C@@H]1OS(=O)(=O)O
- inhibition [1]: Active

Compound: CCCCCCCCO[C@H]1O[C@@H](C)[C@@H](O[C@@H]2O[C@@H](C)[C@@H](O[C@@H]3O[C@@H](C)[C@@H](O[C@@H]4O[C@@H](C)[C@@H](OS(=O)(=O)O)[C@@H](OS(=O)(=O)O)[C@@H]4OS(=O)(=O)O)[C@@H](OS(=O)(=O)O)[C@@H]3OS(=O)(=O)O)[C@@H](OS(=O)(=O)O)[C@@H]2OS(=O)(=O)O)[C@@H](OS(=O)(=O)O)[C@@H]1OS(=O)(=O)O
- IC50 [2]: 86.9 µM
- Ki [3]: 3.02 µM
- inhibition [1]: Active

Compound: CCCCCCCCO[C@H]1O[C@@H](C)[C@@H](OS(=O)(=O)O)[C@@H](O[C@@H]2O[C@@H](C)[C@@H](OS(=O)(=O)O)[C@@H](O[C@@H]3O[C@@H](C)[C@@H](OS(=O)(=O)O)[C@@H](O[C@@H]4O[C@@H](C)[C@@H](OS(=O)(=O)O)[C@@H](OS(=O)(=O)O)[C@@H]4OS(=O)(=O)O)[C@@H]3OS(=O)(=O)O)[C@@H]2OS(=O)(=O)O)[C@@H]1OS(=O)(=O)O
- inhibition [1]: < 10%

— ChEMBL document CHEMBL5107952, “Synthesis of low-molecular weight fucoidan derivatives and their binding abilities to SARS-CoV-2 spike proteins” (RSC Med Chem, 2021)
